Screens (PubChem BioAssay)
sEH act – activators of human soluble epoxide hydrolase; 91,000 tested, 0.04% active; AID 717; P34913; activation, % at 2 µM; purified human sEH enzymatic activity, activator screen; in the data active = activation above about 37%
Target sequence (P34913 whole entry, looked up): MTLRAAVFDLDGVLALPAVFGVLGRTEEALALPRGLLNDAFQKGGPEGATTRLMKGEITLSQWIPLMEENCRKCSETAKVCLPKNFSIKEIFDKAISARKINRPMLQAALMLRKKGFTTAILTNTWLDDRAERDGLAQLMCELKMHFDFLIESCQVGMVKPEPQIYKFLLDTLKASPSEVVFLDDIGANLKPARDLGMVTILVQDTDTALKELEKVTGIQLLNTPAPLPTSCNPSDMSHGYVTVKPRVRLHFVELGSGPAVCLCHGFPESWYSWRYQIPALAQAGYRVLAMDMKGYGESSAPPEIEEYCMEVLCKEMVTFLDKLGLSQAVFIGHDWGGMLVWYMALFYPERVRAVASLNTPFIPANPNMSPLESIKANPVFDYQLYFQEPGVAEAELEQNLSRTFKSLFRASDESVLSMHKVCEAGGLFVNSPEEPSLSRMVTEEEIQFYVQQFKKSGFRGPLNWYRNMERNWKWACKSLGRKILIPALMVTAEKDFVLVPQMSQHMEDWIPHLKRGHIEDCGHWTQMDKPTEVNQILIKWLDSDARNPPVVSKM
Yeast growth inh – yeast BB579 growth reduction in restrictive medium; S. cerevisiae BB579 growth, OD615, 48 h; inhibition, % at 10 µM; 140,000 tested, 0.51% active; AID 804;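 active = inhibition above a set limit, 3 SD over the mean compound inhibition, cut at about 44% in these data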
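Test system: DeaD yeast strain BB579 / Buffer or medium: restrictive glucose-based CSMM-D medium / Doses: single 10 µM dose / Schedule: 4 h cell preincubation, 48 h compound exposure, 30 °C humidified / Technique: culture absorbance at 615 nm / Controls: amphotericin B positive control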
sEH inh – inhibitors of human soluble epoxide hydrolase | 91,000 tested, 0.34% active | recombinant human sEH enzymatic activity assay | inhibition, % at 2 µM | P34913; in the data active = inhibition above about 80%
Measles CPE – protection of cells from measles virus; Measles virus-infected cells, CPE protection, absorbance; protection (pct of control), % at 4 µM; 140,000 tested, 1.5% active; AID 841; in the data active = protection mostly above about 24%, no sharp cut-off; inactive = mostly below about 26%
sdo1 growth – compounds rescuing growth of sdo1-depleted yeast, bone marrow failure model; S. cerevisiae sdo1-depleted JHY4D growth rescue, OD600 30 h; active compounds read high; pdr5 snq2 efflux-pump mutant strain; z-score at 10 µM; 140,000 tested, 0.21% active;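 active = z-score above 3 at both the 24 hr and the 30 hr optical density reads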;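 also: z-score against mean and SD of all compound wells on the same plate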
Yeast life ext – yeast lifespan extension. inhibition of the nicotinamide effect, % at 10 µM. 130,000 tested, 0.68% active. S. cerevisiae growth with nicotinamide, OD615; deaD strain in restrictive glucose medium;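 active = inhibition above a set limit, placed 3 SD over the median of all compounds, cut at about 26% in these data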;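 also: 0% = nicotinamide-treated wells and 100% = cells grown without nicotinamide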
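Test system: DeaD-strain S. cerevisiae / Buffer or medium: restrictive glucose medium / Also added: nicotinamide 1.5 mM / Doses: one concentration, 10 µM, DMSO 0.25% / Schedule: 48 h at 30 °C / Signal: OD615 measurement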
* hit, by the source's call; . = no result given. Most compounds without a hit are left out; they make up all but 3% or so of the library.

SMILES	sEH act	Yeast growth inh	sEH inh	Measles CPE	sdo1 growth	Yeast life ext
O=C(/C=C/c1ccc(S(=O)(=O)NCc2ccco2)cc1)NCc1ccccc1Cl	.	-32.5	.	6.5	-0.49	-0.2
O=C(CN(Cc1ccccc1)S(=O)(=O)c1ccccc1)N1CCOCC1	0.6	10.9	-0.7	38.1*	0.09	-6.3
CCOc1ccc2nc(NC(=O)c3ccc(OCC4CCCO4)cc3)sc2c1 (stereo not drawn)	.	-48.1	.	1.9	0.6	-5.7
COc1ccc(OC)c(C2C(C(C)=O)=C(O)C(=O)N2Cc2cccnc2)c1 (stereo not drawn)	7.0	-26.5	-5.5	8.8	1.15	81.7*
Cc1cc(NCCN2CCOCC2)n2ncc(-c3ccc(Cl)cc3)c2n1	-6.6	.	4.8	.	.	.
O=C(Nc1ccc2c(c1)OCCO2)NC1CCCCC1	-89.0	-9.8	88.9*	3.5	0.48	-3.7
CCOC(=O)c1c(C)n(C)c2ccc(OC(=O)c3ccoc3)cc12	.	-40.7	.	39.4*	0.63	-24.1
Cc1c(C(=O)Nc2ccc(OCc3ccccc3)cc2)cccc1[N+](=O)[O-]	1.7	-54.9	-4.5	4.0	-0.03	-10.6
O=C1NCCCC1C(=O)N/N=C/c1cccc(O)c1 (stereo not drawn)	.	100.4*	.	2.3	-0.06	-1.3
Cn1cc(Br)c(C(=O)NNC(=O)c2ccc(Cl)cc2)n1	.	-36.1	.	17.1	0.38	5.1
Cc1ccc(NC(=O)C2C(=O)N(CCO)C3(C)CC2c2ccccc2O3)cc1 (stereo not drawn)	-11.4	2.0	9.6	9.4	-1.52	-7.0
COc1ccc(C(=O)Nc2ccc(/C(C)=N/NC(=O)c3ccccc3O)cc2)cc1OC	.	-7.9	.	45.3*	-0.28	-2.0
C#CC[N+](C)(C)CCCCCCCCCC	.	7.6	.	27.7*	0.5	-4.9
O=C(c1c(O)c2ccccc2oc1=O)C1CCCCC1	25.2	-3.9	-22.3	39.5	0.32	28.7*
O=C(Oc1ccc2cc(Br)ccc2c1)N1CCCCCC1	.	-46.7	.	7.8	-0.7	-0.7
CCOC(=O)/C(C#N)=C\c1ccc(OCC(=O)Nc2ccc(C)cc2C)c(OC)c1	-7.3	-38.8	9.5	19.8	-0.64	-4.6
Cn1c(C(=O)NCC2CCCO2)cc2oc3ccccc3c21 (stereo not drawn)	.	-6.1	.	10.9	-0.84	-27.8
CCOC(=O)N1C=CC=C[C@@H]2[C@@H](N3C(=O)c4ccccc4C3=O)C(=O)N21	.	-22.4	.	5.2	0.54	-0.5
CC1=NNC(=O)/C1=C\c1cn(-c2ccccc2)nc1-c1cccs1	.	96.3*	.	0.0	-1.88	-2.0
Oc1c(C(Nc2ccccn2)c2cccnc2)cc(Cl)c2cccnc12 (stereo not drawn)	.	-7.6	.	15.9	-0.84	27.6*
Cc1ccccc1OCC(=O)OC(C(=O)c1ccccc1)c1ccccc1 (stereo not drawn)	.	-34.8	.	8.2	-0.33	-2.1
C=CCN=c1scc(-c2ccccc2)n1/N=C/c1ccccn1	.	4.5	.	50.4*	-1.49	-5.5
O=C(CSc1nc(-c2ccccc2)cs1)N1CCN(C(=O)c2ccco2)CC1	.	-47.0	.	17.9	-0.45	-24.6
CC(C)C[C@H](NC(=O)Nc1cccc(Br)c1)C(=O)O	.	3.6	.	63.3*	-0.13	1.9
CCCCN(CCCC)c1ccc(C(=O)c2ccccc2C(=O)O)c(O)c1	12.3	-41.3	-11.7	21.9	1.34	34.1*
SMILES	sEH act	Yeast growth inh	sEH inh	Measles CPE	sdo1 growth	Yeast life ext
COc1ccc(CCn2c(C(C)C)nc3c(c(=O)c4ccccc4n3C)c2=O)cc1	.	-33.6	.	8.9	-1.37	27.4*
O=C(Nc1cccc(F)c1)NC1CC2CCCC(C1)N2C1CC1 (stereo not drawn)	-83.6	-46.2	83.5*	4.5	0.37	-4.4
c1ccc2nc3c(nc2c1)[nH]c1ccccc13	.	76.9*	.	12.3	-0.84	.
COC(=O)c1cc(COc2ccc3c(c2)oc(=O)c2ccccc23)c(C)o1	6.7	-28.0	-7.0	8.6	0.08	-23.6
O=c1cc(N2CCCCC2)c(-c2ccccc2)nn1Cc1ccc(Cl)cc1Cl	10.6	-58.1	-11.9	43.0*	-1.08	-5.2
CCCCC(=O)NNC(=S)NC(=O)CCC	-3.4	77.9*	3.3	11.6	-0.96	.
CCC(CO)[n+]1c(C)cc(/C=C2\Sc3ccccc3N2Cc2ccccc2)cc1C (stereo not drawn)	.	-17.1	.	30.4	-0.88	0.2
Fc1cccc2sc(Nc3nnc(-c4ccco4)o3)nc12	-14.9	-46.0	17.0	12.5	0.54	93.8*
COc1cc(NC(=O)Cc2ccccc2)cc(OC)c1	10.0	-14.7	-8.7	58.5*	2.15	-5.7
CCOc1ccc(CNC(=S)N/N=C/c2ccncc2)cc1	.	-30.6	.	25.1	-0.81	-5.2
CN(C(=O)n1cnc2ccccc21)c1ccccc1	.	-14.5	.	11.4	-0.14	1.7
